The target of assay [1] is T1, Progesterone receptor (Homo sapiens) (UniProt P06401).
T1 sequence (whole entry): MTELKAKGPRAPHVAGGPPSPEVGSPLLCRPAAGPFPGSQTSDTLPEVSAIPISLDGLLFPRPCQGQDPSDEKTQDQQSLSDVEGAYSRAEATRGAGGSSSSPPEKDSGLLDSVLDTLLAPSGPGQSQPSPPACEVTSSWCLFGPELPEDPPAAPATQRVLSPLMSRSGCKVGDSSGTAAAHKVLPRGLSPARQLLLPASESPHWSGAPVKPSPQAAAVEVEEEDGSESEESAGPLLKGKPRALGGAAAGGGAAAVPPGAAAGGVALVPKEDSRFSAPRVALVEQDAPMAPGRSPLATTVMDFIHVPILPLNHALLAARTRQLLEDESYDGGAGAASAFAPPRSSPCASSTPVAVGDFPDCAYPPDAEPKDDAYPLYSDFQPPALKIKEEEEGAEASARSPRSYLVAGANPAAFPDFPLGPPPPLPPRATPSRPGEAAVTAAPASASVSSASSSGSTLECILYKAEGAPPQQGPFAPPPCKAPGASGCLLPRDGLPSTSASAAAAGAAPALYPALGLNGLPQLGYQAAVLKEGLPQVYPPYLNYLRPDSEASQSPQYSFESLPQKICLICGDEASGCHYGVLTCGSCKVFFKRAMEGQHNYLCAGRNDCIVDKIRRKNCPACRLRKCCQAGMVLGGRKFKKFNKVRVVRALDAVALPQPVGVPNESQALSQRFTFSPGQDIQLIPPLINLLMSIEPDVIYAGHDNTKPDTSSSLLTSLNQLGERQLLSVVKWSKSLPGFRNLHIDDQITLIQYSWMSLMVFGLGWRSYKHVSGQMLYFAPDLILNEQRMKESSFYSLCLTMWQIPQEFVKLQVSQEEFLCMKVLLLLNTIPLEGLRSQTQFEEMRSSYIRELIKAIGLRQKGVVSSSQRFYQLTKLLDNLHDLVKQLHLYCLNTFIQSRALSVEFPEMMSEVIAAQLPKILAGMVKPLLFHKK
The assay is described as follows: Efficacy for progesterone receptor relative to progesterone.

The target in the next assay is T2, Glucocorticoid receptor (Homo sapiens, UniProt P04150).
T2 sequence (P04150 whole entry): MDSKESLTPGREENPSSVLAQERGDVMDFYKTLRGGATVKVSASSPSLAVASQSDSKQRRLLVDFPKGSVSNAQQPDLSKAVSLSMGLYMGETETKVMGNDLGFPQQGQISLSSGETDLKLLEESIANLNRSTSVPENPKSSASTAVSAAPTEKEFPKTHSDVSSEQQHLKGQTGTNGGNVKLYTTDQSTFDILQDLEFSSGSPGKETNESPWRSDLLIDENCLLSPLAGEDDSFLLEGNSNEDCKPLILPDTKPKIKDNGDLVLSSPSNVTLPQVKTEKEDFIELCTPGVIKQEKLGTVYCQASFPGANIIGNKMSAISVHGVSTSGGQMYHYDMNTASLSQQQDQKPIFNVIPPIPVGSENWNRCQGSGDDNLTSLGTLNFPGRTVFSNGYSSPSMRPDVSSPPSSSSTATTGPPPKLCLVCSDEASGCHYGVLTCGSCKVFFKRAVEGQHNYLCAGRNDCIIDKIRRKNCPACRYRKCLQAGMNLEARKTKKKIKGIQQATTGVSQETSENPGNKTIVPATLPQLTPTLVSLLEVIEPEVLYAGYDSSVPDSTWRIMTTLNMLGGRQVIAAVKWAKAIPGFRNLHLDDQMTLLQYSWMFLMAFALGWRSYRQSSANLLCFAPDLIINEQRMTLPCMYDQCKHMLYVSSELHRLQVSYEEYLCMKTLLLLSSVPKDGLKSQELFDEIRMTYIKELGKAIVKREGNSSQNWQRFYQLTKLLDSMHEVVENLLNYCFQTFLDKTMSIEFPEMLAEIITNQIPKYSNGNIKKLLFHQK
The assay is described as follows: Binding affinity for baculovirus-expressed human glucocorticoid receptor.

The target of assay [2] is T3, Progesterone receptor (Rattus norvegicus) (UniProt Q63449).
T3 sequence (whole entry): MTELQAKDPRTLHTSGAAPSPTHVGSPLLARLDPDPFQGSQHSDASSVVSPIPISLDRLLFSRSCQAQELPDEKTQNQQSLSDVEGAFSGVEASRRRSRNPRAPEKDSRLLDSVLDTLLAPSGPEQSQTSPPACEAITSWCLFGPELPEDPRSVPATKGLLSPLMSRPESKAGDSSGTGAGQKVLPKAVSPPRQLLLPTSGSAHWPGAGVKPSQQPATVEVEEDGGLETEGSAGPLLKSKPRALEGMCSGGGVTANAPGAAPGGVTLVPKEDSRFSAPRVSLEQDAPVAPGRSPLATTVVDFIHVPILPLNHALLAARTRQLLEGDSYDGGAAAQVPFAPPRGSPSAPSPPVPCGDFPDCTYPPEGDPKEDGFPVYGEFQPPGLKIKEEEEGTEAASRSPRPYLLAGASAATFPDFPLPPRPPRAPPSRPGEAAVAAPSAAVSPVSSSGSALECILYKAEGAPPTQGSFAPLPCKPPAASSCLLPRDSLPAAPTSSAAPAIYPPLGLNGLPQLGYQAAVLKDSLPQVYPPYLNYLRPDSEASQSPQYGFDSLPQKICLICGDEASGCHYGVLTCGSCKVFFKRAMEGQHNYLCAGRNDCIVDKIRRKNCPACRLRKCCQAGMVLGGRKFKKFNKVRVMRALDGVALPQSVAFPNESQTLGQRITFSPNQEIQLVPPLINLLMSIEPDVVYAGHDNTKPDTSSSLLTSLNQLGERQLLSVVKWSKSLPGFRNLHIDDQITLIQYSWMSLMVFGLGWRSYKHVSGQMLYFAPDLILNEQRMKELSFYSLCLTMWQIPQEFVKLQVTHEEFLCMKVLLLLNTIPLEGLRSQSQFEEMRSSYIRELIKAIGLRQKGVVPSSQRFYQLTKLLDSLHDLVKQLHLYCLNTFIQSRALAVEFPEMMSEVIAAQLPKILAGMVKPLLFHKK
The assay is described as follows: Fold induction as increase in BrdU labeling index over estrone treatment alone in lobular-aveolar rat mammary buds by progestin treatment at 3 mg/kg. The arrangement: dose 3 mg/kg. The assay is classed as functional, organism-based. Summed up:
(§1)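 Ovariectomized Sprague-Dawley rats, 4-5 weeks old, groups of 4-5, given estrone 10 µg sc plus oral compound in corn oil (0.5 mL) for 3 days. On day 4, BrdU 200 mg/kg ip; mammary glands taken 3 h later. Frozen sections stained with anti-BrdU/FITC. Labeling index = labeled/lobular area, averaged over 12 fields per gland, as fold over estrone alone.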
A general note: Uptake of a labelled nucleoside into DNA is a usual measure of proliferation.

Assay [3] has as its target T4, Progesterone receptor (Homo sapiens, UniProt P06401).
T4 sequence (P06401 whole entry): T1 sequence (whole entry)
The assay is described as follows: Effective concentration for half-maximal activation of human progesterone receptor expressed in CV-1 cells. The assay is classed as cell-based.

In assay [4] the target is T4, Progesterone receptor. The assay is described as follows: Binding affinity for baculovirus-expressed human progesterone receptor isoform A.
The target of assay [5] is T3, Progesterone receptor (Rattus norvegicus). The assay is described as follows: Fold induction as increase in BrdU labeling index over estrone treatment alone in lobular-aveolar rat mammary buds by progestin treatment. The assay is classed as functional. Summed up:
as §1

In turn, `CC1=CC(C)(C)Nc2ccc3c(c21)C(c1cccc(Cl)c1)Oc1ccc(F)cc1-3` (racemic) [listing 1 of 2 here] showed an Efficacy in assay [1] of 117.
On to `CC1=CC(C)(C)Nc2ccc3c(c21)C(c1ccc(Cl)c(C)c1)Oc1ccc(F)cc1-3` (racemic) [listing 1 of 2 here], for which the Ki (as a rule, the equilibrium dissociation constant of an inhibitor or competing ligand from its target) at Glucocorticoid receptor turned out to be 210 nM.
In assay [1], `CC1=CC(C)(C)Nc2ccc3c(c21)C(c1cccc(Cl)c1)Oc1ccc(F)cc1-3` (single isomer, unassigned; (-)) [listing 1 of 2 here] showed an Efficacy of 125. The Fold induction in assay [2] was 3.6.
Turning to `CC1=CC(C)(C)Nc2ccc3c(c21)C(c1cccc(Cl)c1)Oc1ccc(F)cc1-3` (racemic) [listing 2 of 2 here], the Ki at Glucocorticoid receptor was 133 nM.
For the compound `CC1=CC(C)(C)Nc2ccc3c(c21)C(c1cccc(Cl)c1)Oc1ccc(F)cc1-3` (single isomer, unassigned; (+)) [listing 1 of 2 here], it took 135 nM to reach a half-maximal effect on Progesterone receptor [3] (EC50). The same compound came in with a Ki at Progesterone receptor [4] of 30 nM.
Consider `CC1=CC(C)(C)Nc2ccc3c(c21)C(c1ccc(Cl)c(C)c1)Oc1ccc(F)cc1-3` (stereo in doubt) [listing 1 of 2 here], for which, in assay [1], the Efficacy was 43.
For `C[C@]12CC[C@@H]3c4ccc(O)cc4CC[C@H]3[C@@H]1CCC2=O`, the Fold induction turned out to be 1 in assay [5] and 24 in assay [2].
Turning to `CC1=CC(C)(C)Nc2ccc3c(c21)C(c1ccc(Cl)c(C)c1)Oc1ccc(F)cc1-3` (single isomer, unassigned; (-)) [listing 1 of 2 here], the concentration giving a half-maximal response (EC50) (usually the concentration giving half of the maximal effect) on Progesterone receptor [3] is 2.4 nM. Besides, the affinity at Progesterone receptor [4], expressed as Ki, was 0.4 nM.
On to `CC1=CC(C)(C)Nc2ccc3c(c21)C(c1ccc(Cl)c(C)c1)Oc1ccc(Cl)cc1-3` (racemic), for which, in assay [1], the Efficacy came to 73. This compound also came in with an inhibition constant (Ki) on Glucocorticoid receptor of 14 nM.
`CC1=CC(C)(C)Nc2ccc3c(c21)C(c1ccc(Cl)c(C)c1)Oc1ccc(F)cc1-3` (single isomer, unassigned; (-)) [listing 2 of 2 here] displayed an Efficacy in assay [1] of 99. The Fold induction in assay [2] is 2.5.
The compound `CC1=CC(C)(C)Nc2ccc3c(c21)C(c1cccc(Cl)c1)Oc1ccc(Cl)cc1-3` (racemic) returned an Efficacy in assay [1] of 95. The compound also had a Ki at Glucocorticoid receptor of 6.3 nM.
Turning to `CC1=CC(C)(C)Nc2ccc3c(c21)C(c1ccc(Cl)c(C)c1)Oc1ccc(F)cc1-3` (stereo in doubt) [listing 2 of 2 here], the concentration for a half-maximal effect (EC50) at Progesterone receptor [3] turned out to be 147 nM. Further, the affinity on Progesterone receptor [4], expressed as Ki, was 60 nM.
In assay [1], `CC1=CC(C)(C)Nc2ccc3c(c21)C(c1ccc(Cl)c(C)c1)Oc1ccc(F)cc1-3` (racemic) [listing 2 of 2 here] gave an Efficacy of 97.
Turning to `CC1=CC(C)(C)Nc2ccc3c(c21)C(c1cccc(Cl)c1)Oc1ccc(F)cc1-3` (single isomer, unassigned; (-)) [listing 2 of 2 here], the concentration for a half-maximal effect (EC50) on Progesterone receptor [3] worked out at 1.3 nM. On Progesterone receptor [4], the affinity corresponds to a Ki of 0.1 nM.
For `CC1=CC(C)(C)Nc2ccc3c(c21)C(c1cccc(Cl)c1)Oc1ccc(F)cc1-3` (single isomer, unassigned; (+)) [listing 2 of 2 here], in assay [1], the Efficacy amounted to 83.

Values taken from ChEMBL document CHEMBL1131626 (J Med Chem, 1998).
